The subject of data set [1] is Mus musculus. In words: Antiamnesic activity against scopolamine-induced dementia in B6SJL mouse assessed as increase in freezing behavior at 10 mg/kg, ip after 24 hrs. The format is functional, organism-based. Also on record: dose 10 mg/kg. Put shortly: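 Male B6SJL mice, 10 weeks old and naive (n = 12–16/group), were given compound IP in 5% beta-cyclodextrin and/or scopolamine 0.3 mg/kg in 0.9% saline 30 min before training. Training was 2 tone (3 kHz, 85 dB, 30 s)–footshock (0.5 mA, 1 s) pairings 2 min apart. Freezing in the same chamber was video-scored 24 h later.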

Data set [2] deals with T1, Muscarinic acetylcholine receptor M2 (Homo sapiens) (UniProt P08172).
T1 sequence (whole entry): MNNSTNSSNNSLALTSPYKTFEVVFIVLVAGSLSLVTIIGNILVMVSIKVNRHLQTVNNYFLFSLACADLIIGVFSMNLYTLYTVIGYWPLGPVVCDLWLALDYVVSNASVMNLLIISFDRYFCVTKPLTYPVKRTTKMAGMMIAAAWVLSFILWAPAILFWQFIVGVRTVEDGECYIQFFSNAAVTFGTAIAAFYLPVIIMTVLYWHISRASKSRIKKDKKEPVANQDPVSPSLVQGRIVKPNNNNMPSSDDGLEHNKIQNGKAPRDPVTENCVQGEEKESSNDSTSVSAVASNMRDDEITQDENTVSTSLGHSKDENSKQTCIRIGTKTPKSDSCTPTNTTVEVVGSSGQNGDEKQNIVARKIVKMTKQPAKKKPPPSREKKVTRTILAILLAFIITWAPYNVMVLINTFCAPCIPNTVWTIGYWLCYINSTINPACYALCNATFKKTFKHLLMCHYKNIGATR
As to the kind of experiment: Agonist activity at human muscarinic M2 receptor expressed in CHONFAT cells assessed as increase in acetylcholine-induced calcium mobilization at 10 uM preincubated for 4 mins measured after 1 hr by FLIPR assay. The format is functional, cell-based. Put shortly:
(§1)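 CHO-NFAT cells expressing the named muscarinic receptor (human M1–M4; rhesus, dog or rat M1 in CHO-K1) were plated at 25,000 cells/well and grown overnight at 37 °C, 6% CO2. Cells were loaded with 1 μM Fluo-4AM for 1 h, washed, and preincubated 4 min with serially diluted compound (final DMSO 0.67%). They were then stimulated 4 min with an EC20 of ACh, and Ca2+ flux was read by FLIPR384.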

Data set [3] addresses T2, Muscarinic acetylcholine receptor M1 (Mus musculus) (UniProt P12657).
T2 sequence (whole entry): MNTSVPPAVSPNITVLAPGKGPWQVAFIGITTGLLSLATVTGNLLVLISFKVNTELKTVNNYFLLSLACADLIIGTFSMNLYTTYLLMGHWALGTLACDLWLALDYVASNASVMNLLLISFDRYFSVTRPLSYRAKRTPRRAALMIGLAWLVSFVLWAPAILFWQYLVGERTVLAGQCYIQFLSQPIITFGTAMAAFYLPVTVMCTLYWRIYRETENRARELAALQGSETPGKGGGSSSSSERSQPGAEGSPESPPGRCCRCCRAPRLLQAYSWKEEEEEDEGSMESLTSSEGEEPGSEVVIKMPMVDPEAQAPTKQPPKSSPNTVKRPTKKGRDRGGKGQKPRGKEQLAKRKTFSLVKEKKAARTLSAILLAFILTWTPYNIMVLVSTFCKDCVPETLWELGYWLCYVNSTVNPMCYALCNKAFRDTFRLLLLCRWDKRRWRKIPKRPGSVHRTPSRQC
In words: Agonist activity at mouse muscarinic M1 receptor expressed in CHOK1 cells assessed as potentiation of acetylcholine-induced calcium mobilization preincubated for 4 mins measured after 1 hr by FLIPR assay. The settings on record: CHO-K1. The format is functional, cell-based. Put shortly: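 CHO-NFAT cells (CHO-K1 background) expressing mouse M1, plated 25,000/well, grown overnight at 37 °C, 6% CO2. Cells washed in HBSS with 20 mM Hepes, 2.5 mM probenecid, 0.1% BSA, then loaded with 1 μM Fluo-4AM for 1 h at 37 °C. Compound (final 0.67% DMSO) preincubated 4 min, then stimulated 4 min with EC20 ACh. Ca2+ flux read on FLIPR384.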

Data set [4] is described as follows: Plasma protein binding in human serum by equilibrium dialysis method. The format is ADME, cell-free. The settings on record: read-out: PPB (converted). Put shortly: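 Protein binding measured by equilibrium dialysis against rat or human serum.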
The target in data set [5] is T3, Muscarinic acetylcholine receptor M1 (Homo sapiens) (UniProt P11229).
T3 sequence (whole entry): T2 sequence (whole entry) with V5A, S254T, K320R, G337A, V413I
In words: Positive allosteric modulation of human muscarinic M1 receptor expressed in CHONFAT cells assessed as potentiation of acetylcholine-induced calcium mobilization at 1 uM preincubated for 4 mins measured after 1 hr by FLIPR assay relative to control. The format is functional, cell-based. Put shortly: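 CHO-NFAT cells expressing human M1, 25,000 cells/well, grown overnight at 37 °C, 6% CO2. Washed in HBSS with 20 mM Hepes, 2.5 mM probenecid, 0.1% BSA, then loaded with 1 μM Fluo-4AM for 1 h at 37 °C. Compound preincubated 4 min (final DMSO 0.67%), then serially diluted ACh added for 4 min. Ca2+ flux read by FLIPR384; fold leftward shift of the ACh dose-response curve.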

For data set [6], the target named is T4, Muscarinic acetylcholine receptor M4 (Homo sapiens) (UniProt P08173).
T4 sequence (whole entry): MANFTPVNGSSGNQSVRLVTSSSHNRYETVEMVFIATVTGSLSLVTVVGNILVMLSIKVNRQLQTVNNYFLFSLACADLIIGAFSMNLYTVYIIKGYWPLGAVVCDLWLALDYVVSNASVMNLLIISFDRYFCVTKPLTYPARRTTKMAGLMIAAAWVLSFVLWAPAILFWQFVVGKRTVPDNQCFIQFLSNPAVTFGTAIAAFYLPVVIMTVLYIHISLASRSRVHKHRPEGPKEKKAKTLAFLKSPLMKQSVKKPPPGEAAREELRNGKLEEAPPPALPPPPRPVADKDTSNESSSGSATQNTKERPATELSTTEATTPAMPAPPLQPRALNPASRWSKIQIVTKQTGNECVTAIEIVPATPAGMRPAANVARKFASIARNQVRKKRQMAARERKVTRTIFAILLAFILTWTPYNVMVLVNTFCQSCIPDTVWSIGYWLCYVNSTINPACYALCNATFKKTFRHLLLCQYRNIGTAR
As to the kind of experiment: Agonist activity at human muscarinic M4 receptor expressed in CHONFAT cells assessed as increase in acetylcholine-induced calcium mobilization at 10 uM preincubated for 4 mins measured after 1 hr by FLIPR assay. The format is functional, cell-based. Put shortly: as §1

SMILES strings stand for the structures. Where a chain is given by its changes, count along the chain named. Activity calls are given as the source filed them. No cut-off for these calls is given here.

Take `N#CC1(c2ccccn2)CCN(Cc2cc(C(=O)O)c(=O)n3ccccc23)CC1` [MSD-M1PAM]: in data set [1], the outcome was Active. Besides, the result in data set [2] and in data set [6] was inactive. Moreover, the IP in data set [3] is 69 nM. For the same compound, the fraction unbound in data set [4] is 0.291. Also, the fold change (FC) in data set [5] is 146.

(Values after ChEMBL document CHEMBL1799933, “Discovery of a selective allosteric M1 receptor modulator with suitable development properties based on a quinolizidinone carboxylic acid scaffold” (J Med Chem, 2011).)
